Screening data: PubChem, several laboratories
UPR CHOP act – apoptotic UPR (CHOP) activation. CHO-CHOP luciferase reporter, luminescence; percent of tunicamycin response over DMSO baseline. activation, % at 10 µM. hit rate 0.34% among 330,000. AID 449763;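 active = at 10 µM dose, activation of 40% or more, normalized to positive control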;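 note: 100% = tunicamycin at 10 µg/mL and 0% = DMSO alone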
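Assay system: CHO-CHOP cells, stable luciferase reporter of PERK-eIF2a-CHOP signalling / Buffer or medium: F12 plus 10% serum / Compound dosing: one dose, 10 µM in 0.5% DMSO / Times: 6 h compound treatment, 37 °C / Technique: luciferase luminescence / Read-out: % reporter activation, DMSO baseline versus tunicamycin full activation / Benchmarks: tunicamycin and DMSO controls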
TLR4 MyD88 comp – inhibitors of human TLR4-MyD88 binding; O00206+Q99836; HeLa CL3-4 TLR4/MyD88 BLA complementation, FRET ratio; inhibition, % at 8.4 µM; hit rate 0.18% among 200,000; AID 861; in the data active = inhibition above about 25%;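 note: 0% = vehicle and 100% = reference inhibitor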
CHOP inhibitor – CHOP inhibition in unfolded protein response; hit rate 3.8% among 220,000; inhibition, % at 10 µM; AID 2732; CHO-K1 CHOP-promoter luciferase, tunicamycin-induced, 15-18 h;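 active = compounds that reduced the stress-induced luciferase reporter signal by more than about 70% of percent inhibition, limit read from the data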;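 note: 0% = tunicamycin plus vehicle and 100% = wells without tunicamycin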
NOD2 RIPK2 PPI – inhibitors of human NOD2-RIPK2 interaction; O43353; CHO BLA complementation NOD2-RIPK2, CCF4 ratio; inhibition, % at 4.98 µM; hit rate 0.38% among 360,000; AID 624267; in the data active = inhibition above about 21%;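 note: 0% = vehicle only and 100% = reference blocker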
XBP1 UPR activ – adaptive UPR (XBP1) activation; AID 463104; hit rate 0.33% among 330,000; activation, % at 20 µM; CHO-XBP1 luciferase reporter, IRE1-XBP1 UPR activation, luminescence; percent of tunicamycin response, DMSO as zero;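 active = versus positive control, 20 µM dose yields 30% or more activation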;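 note: 100% = tunicamycin at 10 µg/mL and 0% = DMSO only wells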
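Material: CHO-XBP1 cells stably carrying IRE1-XBP1-driven luciferase reporter | Medium: F12 with 10% serum | Compound dosing: 20 µM single concentration, DMSO 1% | Incubation: Overnight seeding at 37 °C, 6 h compound treatment at 37 °C | Detection: Steady-Glo luminescence read | Read-out basis: % activation of reporter signal versus tunicamycin and DMSO controls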
TLR9-MyD88 block – blocks human TLR9 binding to MyD88; CHO BLA complementation TLR9-MyD88, CCF4 FRET ratio; inhibition, % at 4.98 µM; hit rate 0.21% among 340,000; Q9NR96+Q99836;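 active = inhibition above the mean over all tested compounds plus 3 SD, cut at about 21% in these data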;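 note: 0% = DMSO only wells and 100% = clavulanate BLA inhibitor control wells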
TLR9-MyD88 cf – TLR9-MyD88 interaction inhibition, confirmation; inhibition, % at 4.98 µM; shares compounds with TLR9-MyD88 block; hit rate 51% among 680; CHO TLR9/MyD88 BLA complementation, CCF4 FRET ratio;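 active = mean inhibition across three repeats above about 21% taken from the earlier screen, limit read from the data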;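 note: blue over green emission ratio reports constitutive TLR9 MyD88 association via BLA complementation; 0% = DMSO vehicle wells and 100% = clavulanate BLA inhibitor wells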
Target sequence (Q9NR96 whole entry, looked up): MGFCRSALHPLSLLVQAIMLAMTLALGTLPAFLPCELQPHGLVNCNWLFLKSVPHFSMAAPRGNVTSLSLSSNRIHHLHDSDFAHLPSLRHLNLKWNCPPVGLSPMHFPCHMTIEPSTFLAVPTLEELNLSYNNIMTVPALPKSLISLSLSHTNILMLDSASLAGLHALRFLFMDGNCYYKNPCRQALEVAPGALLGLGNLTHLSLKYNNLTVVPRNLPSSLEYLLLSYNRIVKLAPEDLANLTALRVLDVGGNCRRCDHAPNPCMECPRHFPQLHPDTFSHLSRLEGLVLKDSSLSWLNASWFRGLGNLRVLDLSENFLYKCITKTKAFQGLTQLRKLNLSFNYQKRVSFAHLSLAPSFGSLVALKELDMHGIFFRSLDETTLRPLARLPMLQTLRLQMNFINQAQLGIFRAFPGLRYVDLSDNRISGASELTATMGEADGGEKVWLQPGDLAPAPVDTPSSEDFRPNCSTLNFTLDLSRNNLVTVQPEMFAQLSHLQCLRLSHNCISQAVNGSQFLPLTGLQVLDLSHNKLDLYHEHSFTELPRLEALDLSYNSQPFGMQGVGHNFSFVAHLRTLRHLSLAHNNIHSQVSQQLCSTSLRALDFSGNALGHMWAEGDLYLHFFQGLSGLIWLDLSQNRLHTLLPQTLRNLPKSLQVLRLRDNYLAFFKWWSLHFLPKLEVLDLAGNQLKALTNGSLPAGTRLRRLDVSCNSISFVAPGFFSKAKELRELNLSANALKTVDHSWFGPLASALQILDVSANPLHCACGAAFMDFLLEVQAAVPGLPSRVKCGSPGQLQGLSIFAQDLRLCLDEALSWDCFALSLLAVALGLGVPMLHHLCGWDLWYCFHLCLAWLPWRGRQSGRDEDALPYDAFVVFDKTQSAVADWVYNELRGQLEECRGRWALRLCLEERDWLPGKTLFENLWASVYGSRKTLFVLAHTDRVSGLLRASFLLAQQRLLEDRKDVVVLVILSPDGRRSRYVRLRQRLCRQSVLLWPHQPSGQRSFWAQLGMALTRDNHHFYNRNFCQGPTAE
BLA counter-1 – counter-screen for TLR9-MyD88 inhibitors: non-selective beta-lactamase inhibitors | shares compounds with TLR9-MyD88 block | CHO-BLA cells, CCF4 FRET ratio, BLA reporter | inhibition, % at 4.98 µM | hit rate 7% among 680 | AID 540251;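 active = mean inhibition above a 50% cutoff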;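 note: counterscreen of TLR9-MyD88 hits on CMV-driven BLA in CHO-K1 cells; 0% = DMSO alone and 100% = clavulanate blocking BLA; higher means less blue over green ratio so more BLA blockade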
TLR9 CHO cytotox – counter-screen for TLR9-MyD88 inhibitors: cytotoxicity in CHO cells | shares compounds with TLR9-MyD88 block | hit rate 39% among 680 | luminescence | inhibition, % at 4.98 µM | AID 588336; in the data active = inhibition above about 11%
NOD2 RIPK2 conf – NOD2-RIPK2 interaction inhibition confirmed; shares compounds with NOD2 RIPK2 PPI; CHO cells, NOD2-RIPK2 BLA complementation, CCF4 FRET; inhibition, % at 4.98 µM; hit rate 70% among 1,200; AID 624370;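 active = mean inhibition across replicates above a set limit taken from the earlier primary screen, cut at about 21% in these data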;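 note: 0% = DMSO-only wells and the high end = clavulanate BLA-blocked wells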
BLA counter-2 – hits BLA reporter in NOD2-RIPK2 inhibitor counterscreen. hit rate 57% among 1,200. inhibition, % at 4.98 µM. shares compounds with NOD2 RIPK2 PPI. AID 624371. CHO BLA reporter, CCF4 FRET ratio;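 active = mean inhibition above the low-control mean inhibition plus three low-control SD, cut at about 11% in these data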;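 note: 0% = DMSO only wells and 100% = clavulanate high control wells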
Numbers without * were called inactive. Many of the other results were omitted from the sample, so hits are more common in it than they were.

Screening CC(=O)Nc1ccc(NC(=O)c2nc(S(=O)(=O)Cc3ccccc3)ncc2Cl)cc1 returned UPR CHOP act -10.3, NOD2 RIPK2 PPI 51.2*, XBP1 UPR activ -10.4, TLR9-MyD88 block 34.0*, TLR9-MyD88 cf 36.0*, BLA counter-1 30.3, TLR9 CHO cytotox 95.3*, NOD2 RIPK2 conf 49.5* and BLA counter-2 34.3*.
Screening CCOCc1nnc(NC(=O)C2CC(=O)N(C3CCCC3)C2)s1 (centres undefined) returned UPR CHOP act 1.6, NOD2 RIPK2 PPI 0.1, XBP1 UPR activ 2.0 and TLR9-MyD88 block -13.5.
`COc1ccc(/C=C2/CSC/C(=C/c3ccc(OC)c(OC)c3)C2=O)cc1OC` gave NOD2 RIPK2 PPI 8.3 and TLR9-MyD88 block -1.2.
COC(=O)CNC(=O)CN1C(=O)N(c2cccc(Cl)c2)C(N(O)C(=O)Nc2cccc(Cl)c2)C1(C)C (centres undefined) was read as UPR CHOP act 2.2, TLR4 MyD88 comp 7.2, CHOP inhibitor 14.6, NOD2 RIPK2 PPI 25.8*, XBP1 UPR activ -5.2, TLR9-MyD88 block 32.4*, TLR9-MyD88 cf 7.6, BLA counter-1 8.2, TLR9 CHO cytotox 2.4, NOD2 RIPK2 conf 14.3 and BLA counter-2 23.1*.
For COC(=O)C1(CCSC)NC(c2ccc(O)c(OC)c2)C2C(=O)N(c3ccc(C)cc3)C(=O)C21 (centres undefined) the results were UPR CHOP act -0.6, TLR4 MyD88 comp -0.9, CHOP inhibitor 4.4, NOD2 RIPK2 PPI -15.3, XBP1 UPR activ -1.8 and TLR9-MyD88 block -7.9.
For COc1ccc(-n2nc3c(N4CCC(C(=O)NCCc5ccco5)CC4)nnc(C)c3c2C)cc1 the results were UPR CHOP act -1.4, NOD2 RIPK2 PPI 0.5, XBP1 UPR activ 7.8 and TLR9-MyD88 block -5.3.
`O=[N+]([O-])c1ccc(N/N=C/C=C/c2ccco2)cc1` gave UPR CHOP act 5.3, NOD2 RIPK2 PPI 55.3*, XBP1 UPR activ 4.7, TLR9-MyD88 block 40.0*, TLR9-MyD88 cf 37.1*, BLA counter-1 38.6, TLR9 CHO cytotox -3.0, NOD2 RIPK2 conf 62.9* and BLA counter-2 67.6*.
CC(=O)Oc1c(-c2ccc(Br)o2)oc2ccccc2c1=O was read as UPR CHOP act 0.7, NOD2 RIPK2 PPI 24.6*, XBP1 UPR activ -1.5, TLR9-MyD88 block 27.1*, TLR9-MyD88 cf 16.6, BLA counter-1 16.4, TLR9 CHO cytotox -2.3, NOD2 RIPK2 conf 35.1* and BLA counter-2 33.8*.
For Oc1ccc(/C=N/Nc2ccnc3cc(Cl)ccc23)c(O)c1O the results were UPR CHOP act 9.4, NOD2 RIPK2 PPI -2.2, XBP1 UPR activ -0.8 and TLR9-MyD88 block -1.0.
CC(=O)Nc1cccc(C(=O)/C=C/c2ccc(N(C)C)cc2)c1 was read as UPR CHOP act 2.7, TLR4 MyD88 comp 4.3, CHOP inhibitor -19.0, NOD2 RIPK2 PPI 57.4*, XBP1 UPR activ -0.9, TLR9-MyD88 block 44.0*, TLR9-MyD88 cf 24.1*, BLA counter-1 27.9, TLR9 CHO cytotox 0.2, NOD2 RIPK2 conf 51.1* and BLA counter-2 57.9*.
Screening Cc1ccc(Cc2c(C3CCCCC3)nc3c4ccccc4ccn23)cc1 returned NOD2 RIPK2 PPI -7.0.
Cc1ccc(NC(=S)Nc2ccccn2)cc1C was read as UPR CHOP act 7.0, CHOP inhibitor -35.0, NOD2 RIPK2 PPI 2.4 and XBP1 UPR activ -0.8.
For C=CCn1c(O)c(C2=c3ccccc3=NC2=O)c2ccccc21 the results were UPR CHOP act -11.5, NOD2 RIPK2 PPI 77.5*, XBP1 UPR activ -13.4, TLR9-MyD88 block 20.9*, TLR9-MyD88 cf 27.3*, BLA counter-1 -0.5, TLR9 CHO cytotox 97.7*, NOD2 RIPK2 conf 79.6* and BLA counter-2 -0.8.
For COc1cc(C(=O)NCCSc2ccc(Cl)cc2)cc(OC)c1OC the results were UPR CHOP act -0.8, NOD2 RIPK2 PPI -8.1, XBP1 UPR activ -2.5 and TLR9-MyD88 block 3.7.
`O=C(NCc1cc(C(F)(F)F)ccc1Cl)c1cccc2c1C(=O)c1ccc(N3CCC(N4CCCCC4)CC3)cc1S2(=O)=O` gave NOD2 RIPK2 PPI 61.0*, TLR9-MyD88 block 46.9*, TLR9-MyD88 cf 43.0*, BLA counter-1 52.1*, TLR9 CHO cytotox 24.1*, NOD2 RIPK2 conf 68.7* and BLA counter-2 67.8*.
For Nc1ccc2nc(-c3ccccc3)c(-c3ccccc3)nc2c1 the results were UPR CHOP act 2.3, NOD2 RIPK2 PPI 43.6*, XBP1 UPR activ -1.0, TLR9-MyD88 block 38.3*, TLR9-MyD88 cf 32.9*, BLA counter-1 35.3, TLR9 CHO cytotox 2.0, NOD2 RIPK2 conf 59.7* and BLA counter-2 67.7*.
For CCc1nc(N2CCCCC2C)c2oc3ccccc3c2n1 (centres undefined) the results were UPR CHOP act -1.3, TLR4 MyD88 comp -7.9, CHOP inhibitor -12.4, NOD2 RIPK2 PPI -3.1, XBP1 UPR activ 4.5 and TLR9-MyD88 block 4.5.
`c1ccc2c(CN3CCSCC3)cccc2c1` gave UPR CHOP act 0.9, NOD2 RIPK2 PPI 1.6, XBP1 UPR activ -4.9 and TLR9-MyD88 block -3.7.
Cc1ccc(S(=O)(=O)CCC(=O)Nc2ccc(Br)cc2)cc1 was read as UPR CHOP act 0.8, NOD2 RIPK2 PPI -5.0, XBP1 UPR activ -7.5 and TLR9-MyD88 block 4.3.
`CCOc1ccc(N=Nc2ccc(O)c3ncccc23)cc1` gave UPR CHOP act 14.7, NOD2 RIPK2 PPI -2.1, XBP1 UPR activ 2.6 and TLR9-MyD88 block 0.0.
COc1cccc(NS(=O)(=O)c2ccc3c(c2)N(C(C)=O)CCO3)c1 was read as UPR CHOP act -0.1, NOD2 RIPK2 PPI -1.3, XBP1 UPR activ -3.1 and TLR9-MyD88 block -3.6.
